Measurements published in ChEMBL document CHEMBL1240485, “Glycopeptide dendrimer colchicine conjugates targeting cancer cells” (Bioorg Med Chem, 2010).
Activity calls are given as the source filed them. The rule behind the calls is not given here. Bridge positions count the residues as written; N and C are the ends. Square brackets hold non-standard residues; d marks the D form. Peptide text beside a SMILES is read from it. I, II: the chains in the order shown. * marks the point of attachment. X1 = COc1cc2c(c(OC)c1OC)-c1ccc(OC)c(=O)cc1[C@@H](N(C(C)=O)C(=O)[C@H](CS)N*)CC2; X2 = O=C(CCS[C@@H]1O[C@H](CO)[C@H](O)[C@H](O)[C@H]1O)*; βGal = OC[C@H]1O[C@@H](*)[C@H](O)[C@@H](O)[C@H]1O; Dap = NC[C@H](N)C(=O)O; Mpa = O=C(O)CCS

Legend:
MEF = experiment: Cytotoxicity against MEF cells assessed as dead cells at 5 uM after 48 hrs by visual cell counting under the microscope; conditions: mouse
Jurkat [1] = experiment: Cytotoxicity against human Jurkat cells after 48 hrs; assay type: functional; conditions: read-out: LD50 (the source's name)
Summary of the method: (§1)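 Jurkat cells were grown in RPMI with 10% FCS, penicillin/streptomycin and L-glutamine at 37 °C and 5% CO2. They were seeded at 50,000 cells/mL and cultured overnight, then given compound from sterile water stock and held 48 h. Propidium iodide was added 2 min before FACS (excitation 488 nm). Dead cells were counted at 5 µM final. LD50 was derived from dose–response curves.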

Jurkat [2] = experiment: Cytotoxicity against human Jurkat cells assessed as dead cells at 5 uM after 48 hrs by propidium iodide-based FACS flow cytometry; assay type: functional
Summary of the method: as §1

Jurkat [3] = experiment: Cytotoxicity against human Jurkat cells at 5 uM after 48 hrs; assay type: functional, cell-based
Summary of the method: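 Jurkat cells (RPMI, 10% FCS, 37 °C, 5% CO2) seeded at 50,000 cells per mL, grown overnight, then dosed with colchicine–dendrimer conjugate at 5 μM final from sterile water stock. After 48 h, propidium iodide added 2 min before FACS (excitation 488 nm); dead vs healthy cells counted, reported as % dead cells.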

Compound | Activity (MEF) [%] | CC50 (Jurkat [1]) [µM] | Activity (Jurkat [2]) | Activity (Jurkat [3])
COc1cc2c(c(OC)c1OC)-c1ccc(OC)c(=O)cc1[C@@H](N(C(C)=O)C(=O)[C@H](CS)NC(=O)[C@H](CC(=O)O)NC(=O)[C@H](CC(C)C)NC(=O)[C@H](Cc1ccc(O)cc1)NC(=O)[C@@H](NC(=O)[C@H](CNC(=O)[C@H](C)NC(=O)[C@H](CO)NC(=O)[C@H](CC(=O)O)NC(=O)[C@H](Cc1ccccc1)NC(=O)CCS[C@@H]1O[C@H](CO)[C@H](O)[C@H](O)[C@H]1O)NC(=O)[C@H](C)NC(=O)[C@H](CO)NC(=O)[C@H](CC(=O)O)NC(=O)[C@H](Cc1ccccc1)NC(=O)CCS[C@@H]1O[C@H](CO)[C@H](O)[C@H](O)[C@H]1O)[C@@H](C)O)CC2 (I: [Mpa](βGal)FDSA[Dap]TYLD-X1 / II: [Mpa](βGal)FDSA; amide I:6-II:C) [listing 1 of 2 here] | 68 | – | – | –
COc1cc2c(c(OC)c1OC)-c1ccc(OC)c(=O)cc1[C@@H](N(C(C)=O)C(=O)[C@H](CS)NC(=O)[C@H](CC(=O)O)NC(=O)[C@H](CC(C)C)NC(=O)[C@H](Cc1ccc(O)cc1)NC(=O)[C@@H](NC(=O)[C@H](CNC(=O)[C@H](C)NC(=O)[C@H](CO)NC(=O)[C@H](CC(=O)O)NC(=O)[C@H](Cc1ccccc1)NC(=O)CCS[C@@H]1O[C@H](CO)[C@H](O)[C@H](O)[C@H]1O)NC(=O)[C@H](C)NC(=O)[C@H](CO)NC(=O)[C@H](CC(=O)O)NC(=O)[C@H](Cc1ccccc1)NC(=O)CCS[C@@H]1O[C@H](CO)[C@H](O)[C@H](O)[C@H]1O)[C@@H](C)O)CC2 (I: [Mpa](βGal)FDSA[Dap]TYLD-X1 / II: [Mpa](βGal)FDSA; amide I:6-II:C) [listing 2 of 2 here] | – | 1.53 | <=91% | –
COc1cc2c(c(OC)c1OC)-c1ccc(OC)c(=O)cc1[C@@H](N(C(C)=O)C(=O)[C@H](CS)NC(=O)[C@H](CC(=O)O)NC(=O)[C@H](CC(C)C)NC(=O)[C@H](Cc1ccc(O)cc1)NC(=O)[C@@H](NC(=O)[C@H](CNC(=O)[C@H](C)NC(=O)[C@H](CO)NC(=O)[C@H](CC(N)=O)NC(=O)[C@H](Cc1ccccc1)NC(=O)CCS[C@@H]1O[C@H](CO)[C@H](O)[C@H](O)[C@H]1O)NC(=O)[C@H](C)NC(=O)[C@H](CO)NC(=O)[C@H](CC(N)=O)NC(=O)[C@H](Cc1ccccc1)NC(=O)CCS[C@@H]1O[C@H](CO)[C@H](O)[C@H](O)[C@H]1O)[C@@H](C)O)CC2 (I: [Mpa](βGal)FNSA[Dap]TYLD-X1 / II: [Mpa](βGal)FNSA; amide I:6-II:C) [listing 1 of 2 here] | 6 | – | – | –
COc1cc2c(c(OC)c1OC)-c1ccc(OC)c(=O)cc1[C@@H](N(C(C)=O)C(=O)[C@H](CS)NC(=O)[C@H](CC(=O)O)NC(=O)[C@H](CC(C)C)NC(=O)[C@H](Cc1ccc(O)cc1)NC(=O)[C@@H](NC(=O)[C@H](CNC(=O)[C@H](C)NC(=O)[C@H](CO)NC(=O)[C@H](CC(N)=O)NC(=O)[C@H](Cc1ccccc1)NC(=O)CCS[C@@H]1O[C@H](CO)[C@H](O)[C@H](O)[C@H]1O)NC(=O)[C@H](C)NC(=O)[C@H](CO)NC(=O)[C@H](CC(N)=O)NC(=O)[C@H](Cc1ccccc1)NC(=O)CCS[C@@H]1O[C@H](CO)[C@H](O)[C@H](O)[C@H]1O)[C@@H](C)O)CC2 (I: [Mpa](βGal)FNSA[Dap]TYLD-X1 / II: [Mpa](βGal)FNSA; amide I:6-II:C) [listing 2 of 2 here] | – | 5.52 | 19% | –
COc1cc2c(c(OC)c1OC)-c1ccc(OC)c(=O)cc1[C@@H](N(C(C)=O)C(=O)[C@H](CS)NC(=O)[C@H](CCCCNC(=O)CCS[C@@H]1O[C@H](CO)[C@H](O)[C@H](O)[C@H]1O)NC(=O)[C@H](Cc1ccccc1)NC(=O)[C@H](CCCNC(=N)N)NC(=O)[C@H](CC(N)=O)NC(=O)[C@H](CNC(=O)[C@@H](NC(=O)[C@H](CCC(=O)O)NC(=O)[C@H](CC(=O)O)NC(=O)CNC(=O)CCS[C@@H]1O[C@H](CO)[C@H](O)[C@H](O)[C@H]1O)[C@@H](C)O)NC(=O)[C@@H](NC(=O)[C@H](CCC(=O)O)NC(=O)[C@H](CC(=O)O)NC(=O)CNC(=O)CCS[C@@H]1O[C@H](CO)[C@H](O)[C@H](O)[C@H]1O)[C@@H](C)O)CC2 (I: [Mpa](βGal)GDET[Dap]NRFK(X2)-X1 / II: [Mpa](βGal)GDET; amide I:6-II:C) | – | – | – | inactive
COc1cc2c(c(OC)c1OC)-c1ccc(OC)c(=O)cc1[C@@H](N(C(C)=O)C(=O)[C@H](CS)NC(=O)[C@H](CCCCNC(=O)CCS[C@@H]1O[C@H](CO)[C@H](O)[C@H](O)[C@H]1O)NC(=O)[C@H](Cc1ccccc1)NC(=O)[C@H](CCCNC(=N)N)NC(=O)[C@H](CC(N)=O)NC(=O)[C@H](CNC(=O)[C@@H](NC(=O)[C@H](CCC(=O)O)NC(=O)[C@H](CC(N)=O)NC(=O)CNC(=O)CCS[C@@H]1O[C@H](CO)[C@H](O)[C@H](O)[C@H]1O)[C@@H](C)O)NC(=O)[C@@H](NC(=O)[C@H](CCC(=O)O)NC(=O)[C@H](CC(N)=O)NC(=O)CNC(=O)CCS[C@@H]1O[C@H](CO)[C@H](O)[C@H](O)[C@H]1O)[C@@H](C)O)CC2 (I: [Mpa](βGal)GNET[Dap]NRFK(X2)-X1 / II: [Mpa](βGal)GNET; amide I:6-II:C) | – | – | – | inactive
COc1cc2c(c(OC)c1OC)-c1ccc(OC)c(=O)cc1[C@@H](N(C(C)=O)C(=O)[C@H](CS)NC(=O)[C@H](CC(=O)O)NC(=O)[C@H](Cc1cnc[nH]1)NC(=O)[C@H](CCCNC(=N)N)NC(=O)[C@@H](NC(=O)[C@H](CNC(=O)[C@H](C)NC(=O)[C@H](Cc1cnc[nH]1)NC(=O)[C@H](CCCNC(=N)N)NC(=O)CNC(=O)CCS[C@@H]1O[C@H](CO)[C@H](O)[C@H](O)[C@H]1O)NC(=O)[C@H](C)NC(=O)[C@H](Cc1cnc[nH]1)NC(=O)[C@H](CCCNC(=N)N)NC(=O)CNC(=O)CCS[C@@H]1O[C@H](CO)[C@H](O)[C@H](O)[C@H]1O)[C@@H](C)O)CC2 (I: [Mpa](βGal)GRHA[Dap]TRHD-X1 / II: [Mpa](βGal)GRHA; amide I:6-II:C) [listing 1 of 2 here] | 51 | – | – | –
COc1cc2c(c(OC)c1OC)-c1ccc(OC)c(=O)cc1[C@@H](N(C(C)=O)C(=O)[C@H](CS)NC(=O)[C@H](CC(=O)O)NC(=O)[C@H](Cc1cnc[nH]1)NC(=O)[C@H](CCCNC(=N)N)NC(=O)[C@@H](NC(=O)[C@H](CNC(=O)[C@H](C)NC(=O)[C@H](Cc1cnc[nH]1)NC(=O)[C@H](CCCNC(=N)N)NC(=O)CNC(=O)CCS[C@@H]1O[C@H](CO)[C@H](O)[C@H](O)[C@H]1O)NC(=O)[C@H](C)NC(=O)[C@H](Cc1cnc[nH]1)NC(=O)[C@H](CCCNC(=N)N)NC(=O)CNC(=O)CCS[C@@H]1O[C@H](CO)[C@H](O)[C@H](O)[C@H]1O)[C@@H](C)O)CC2 (I: [Mpa](βGal)GRHA[Dap]TRHD-X1 / II: [Mpa](βGal)GRHA; amide I:6-II:C) [listing 2 of 2 here] | – | 1.5 | 91% | –
CC[C@H](C)[C@H](NC(=O)[C@@H]1CCCN1C(=O)[C@H](CNC(=O)[C@@H]1CCCN1C(=O)CNC(=O)[C@H](CC(=O)O)NC(=O)[C@H](CCCCNC(=O)CCS[C@@H]1O[C@H](CO)[C@H](O)[C@H](O)[C@H]1O)NC(=O)CCS[C@@H]1O[C@H](CO)[C@H](O)[C@H](O)[C@H]1O)NC(=O)[C@@H]1CCCN1C(=O)CNC(=O)[C@H](CC(=O)O)NC(=O)[C@H](CCCCNC(=O)CCS[C@@H]1O[C@H](CO)[C@H](O)[C@H](O)[C@H]1O)NC(=O)CCS[C@@H]1O[C@H](CO)[C@H](O)[C@H](O)[C@H]1O)C(=O)N[C@@H](CCC(=O)O)C(=O)N[C@H](C(=O)N[C@@H](CS)C(=O)N(C(C)=O)[C@H]1CCc2cc(OC)c(OC)c(OC)c2-c2ccc(OC)c(=O)cc21)C(C)C (I: [Mpa](βGal)K(X2)DGP[Dap]PIEV-X1 / II: [Mpa](βGal)K(X2)DGP; amide I:6-II:C) | – | – | – | inactive
CC[C@H](C)[C@H](NC(=O)[C@@H]1CCCN1C(=O)[C@H](CNC(=O)[C@@H]1CCCN1C(=O)CNC(=O)[C@H](CC(N)=O)NC(=O)[C@H](CCCCNC(=O)CCS[C@@H]1O[C@H](CO)[C@H](O)[C@H](O)[C@H]1O)NC(=O)CCS[C@@H]1O[C@H](CO)[C@H](O)[C@H](O)[C@H]1O)NC(=O)[C@@H]1CCCN1C(=O)CNC(=O)[C@H](CC(N)=O)NC(=O)[C@H](CCCCNC(=O)CCS[C@@H]1O[C@H](CO)[C@H](O)[C@H](O)[C@H]1O)NC(=O)CCS[C@@H]1O[C@H](CO)[C@H](O)[C@H](O)[C@H]1O)C(=O)N[C@@H](CCC(=O)O)C(=O)N[C@H](C(=O)N[C@@H](CS)C(=O)N(C(C)=O)[C@H]1CCc2cc(OC)c(OC)c(OC)c2-c2ccc(OC)c(=O)cc21)C(C)C (I: [Mpa](βGal)K(X2)NGP[Dap]PIEV-X1 / II: [Mpa](βGal)K(X2)NGP; amide I:6-II:C) | – | – | – | inactive
COc1cc2c(c(OC)c1OC)-c1ccc(OC)c(=O)cc1[C@@H](NC(C)=O)CC2 [COLCHICINE] | 57 | 0.02 | 85% | –
